# Hits are enriched below; roughly 3.9% of the tested compounds scored in any of these assays.
# AHR act = activates the human aryl hydrocarbon receptor; AID 2796; 2.5% of 320,000 active; activation, % at 5 µM; AHR-responsive luciferase reporter cells, luminescence; in the data active means activation above about 47%
# SR-BI HDL uptake = mouse SR-BI HDL lipid transfer inhibition; inhibition, % at 12.5 µM; Q61009; ldlA[mSR-BI] CHO cells, DiI-HDL uptake fluorescence, 3 h; AID 488896; 0.96% of 320,000 active;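 active means mean replicate inhibition of at least 70% and a set share of replicates each scoring 70 or more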
# FXN GAA850 act = frataxin GAA850 promoter activation; HEK293 lucGAA850 FXN promoter luciferase reporter, 24 h; percent of 10 µM SAHA response; activation, % at 6 µM; 0.56% of 360,000 active; AID 540364;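 active means activation above the average of all compounds screened plus 3 SD, cutoff fixed separately per campaign, cut at about 7.5% in these data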
# ABCB6 inh 2 = inhibitors of human ABC transporter ABCB6; fluorescence ratio to DMSO, % at 10 µM; Q9NP58; K562-ABCB6 porphyrin accumulation, flow cytometry, 1 h; hits give low values; AID 602162; 0.19% of 360,000 active;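 active means fluorescence ratio to DMSO below 75%, the collection mean minus 3 SD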;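 further: signal is porphyrin accumulated inside mitochondria; lower ratio means ABCB6 inhibition with less porphyrin fluorescence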
# Target sequence (Q9NP58 whole entry, looked up): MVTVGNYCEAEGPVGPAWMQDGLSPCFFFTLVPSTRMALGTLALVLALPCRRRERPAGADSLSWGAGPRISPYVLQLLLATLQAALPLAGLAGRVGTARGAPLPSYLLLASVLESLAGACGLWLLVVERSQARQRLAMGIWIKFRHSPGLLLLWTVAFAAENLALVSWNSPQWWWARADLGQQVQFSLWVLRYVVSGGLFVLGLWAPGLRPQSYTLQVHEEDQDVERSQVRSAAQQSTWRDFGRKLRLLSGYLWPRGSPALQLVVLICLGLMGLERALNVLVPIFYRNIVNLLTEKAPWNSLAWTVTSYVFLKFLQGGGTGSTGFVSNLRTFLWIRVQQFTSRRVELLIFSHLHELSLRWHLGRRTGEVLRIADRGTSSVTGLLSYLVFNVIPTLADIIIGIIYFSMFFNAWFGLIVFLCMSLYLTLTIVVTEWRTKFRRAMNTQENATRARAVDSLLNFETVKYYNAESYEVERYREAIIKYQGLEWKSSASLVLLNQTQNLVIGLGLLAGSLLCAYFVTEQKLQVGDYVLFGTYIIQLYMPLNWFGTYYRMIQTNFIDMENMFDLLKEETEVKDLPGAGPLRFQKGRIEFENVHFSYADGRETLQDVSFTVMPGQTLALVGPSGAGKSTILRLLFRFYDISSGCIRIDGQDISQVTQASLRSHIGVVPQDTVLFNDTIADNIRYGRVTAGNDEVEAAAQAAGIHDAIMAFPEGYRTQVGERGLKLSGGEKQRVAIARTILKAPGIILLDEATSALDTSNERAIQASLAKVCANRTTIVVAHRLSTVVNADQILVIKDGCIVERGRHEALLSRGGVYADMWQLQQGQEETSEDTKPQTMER
# SR-BI uptake up = enhances SR-BI lipid uptake from DiI-HDL. 0.096% of 320,000 active. activation, % at 12.5 µM. CHO ldlA[mSR-BI] cells, DiI-HDL uptake fluorescence, 3 h; 100 = double the neutral-control signal;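 active means mean replicate activation of at least 60% and every replicate at or above 60%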
#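 System: CHO ldlA[mSR-BI] cells / Medium: HEPES-buffered (25 mM, pH 7.4) F12 plus 0.5% BSA / Probe or stimulus: labelled HDL, 10 µg/mL / Doses: single compound concentration, delivered by pin transfer / Schedule: 3 h, 37 °C / Measured by: DiI fluorescence, bottom read / Measure: cell-associated DiI fluorescence as measure of HDL uptake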
# HIF activator = HIF pathway transcriptional activation. U2OS HRE-luciferase reporter, luminescence; normalized: DMSO 0%, desferrioxamine 100%. activation, % at 7.5 µM (by protocol). 0.32% of 300,000 active. AID 1910;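 active means mean activation of at least 10% of the iron chelator positive control signal, with at least half of replicates also reaching 10%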
# A number is an active result; n = inactive; x = no result shown.
SMILES,AHR act,SR-BI HDL uptake,FXN GAA850 act,ABCB6 inh 2,SR-BI uptake up,HIF activator
S=c1[nH]nc(-c2ccccc2)n1/N=C/c1ccc(-c2ccccc2Cl)o1,53,n,n,n,n,n
CC(C)Cc1cc(C(=O)Nc2ccccc2)c2ccccc2n1,n,70,n,n,n,n
O=C(N/N=C/c1c(O)n(Cc2ccccc2)c(=O)c2ccccc12)c1cccnc1,n,n,n,n,n,n
COCc1cc(CN2CCCC2)c(O)c2ncccc12,n,n,n,n,n,n
CC(C)(C)c1ccc(C(=O)N2CCNCC2)cc1,n,n,n,n,n,n
CN(CCN(C)C(=O)c1[nH]cnc1C(=O)Nc1ccccc1)C(=O)c1[nH]cnc1C(=O)Nc1ccccc1,47,n,n,n,n,x
COc1cccc(C2c3c(oc4ccccc4c3=O)C(=O)N2Cc2ccco2)c1 (centres undefined),81.8,x,n,n,x,n
O=C(Nc1nncs1)c1ccc(S(=O)(=O)c2ccccc2)cc1,n,n,n,n,n,n
Cc1nn(-c2cccc(C(F)(F)F)c2)c(=O)c2ccccc12,50.5,n,n,n,n,n
O=C(N/N=C1\SCC(=O)N1CCc1ccccc1)c1cccs1,51.1,n,n,n,n,n
Cc1ccc(-c2cc(C(=O)N3CCCCCC3)no2)cc1,n,n,n,n,n,12.4
CCN1C(=O)C(=O)N(CC(=O)N2CCC(C)Sc3ccccc32)C1=O (centres undefined),n,n,n,n,x,x
O=C(O)c1cc(-c2ccc(/C=N/Nc3ccc(Cl)cc3)o2)ccc1Cl,70.7,n,n,n,n,n
CCCCC(CC)C1OCC(CN2CCCC2)O1 (centres undefined),n,n,n,n,n,n
Cc1nn(-c2ccccc2)c(=O)c2ccccc12,61.4,n,n,n,n,n
CC(C)(C)c1ccc(CC(=O)N2CCC2(C)C(=O)NCCC#N)cc1 (centres undefined),x,x,n,n,x,x
O=C1c2ccccc2C(=O)N1OCc1ccc(Cl)cc1,51.3,n,n,n,n,n
O=C(N/N=C/c1c[nH]c2ccccc12)c1ccn(Cc2ccc(Cl)cc2Cl)n1,50.2,n,n,n,n,n
COc1cc(C(=O)Nc2nc3ccccc3s2)ccc1OCc1c(C)noc1C,n,n,n,n,n,n
Fc1ccccc1-n1[nH]nnc1=S,n,n,n,n,n,n
CC1CCCC(C)N1CCCNC(=O)CN1C(=O)c2cccnc2Oc2ccc(Cl)cc21 (centres undefined),n,n,n,n,n,n
O/N=C1/C2C3CC4C5C3C1C5C1(OCCO1)C42 (centres undefined),n,n,n,n,n,60.7
COC(=O)c1c(NC(=O)Cc2ccccc2)sc(C)c1C,n,n,n,n,n,n
O=C(CNc1ccccc1)N/N=C/c1cc([N+](=O)[O-])ccc1N1CCCC1,n,73,n,n,n,n
CCN(C(=O)COC(=O)C12CC3CC(CC(NC(C)=O)(C3)C1)C2)C1CCCCC1,x,n,n,n,n,x
SMILES,AHR act,SR-BI HDL uptake,FXN GAA850 act,ABCB6 inh 2,SR-BI uptake up,HIF activator
Cc1ccccc1CN(C)C(=O)[C@H](Cc1ccccc1)NC(=O)c1ccco1,n,n,n,n,n,x
Cc1ccc(-c2cn(-c3ccccc3F)c(=S)[nH]2)cc1,n,n,n,n,n,n
CCOC(=O)C1CCCN(Cc2cc(=O)oc3cc(C)c(C(C)C)cc23)C1 (centres undefined),n,n,n,n,n,n
O=C(NC(=O)c1c(F)cccc1F)Nc1ccccc1SC(F)F,n,x,n,n,x,n
Cc1ccc(C)c(NC(=O)NNC(=O)c2cc3occc3[nH]2)c1,n,n,n,n,n,n
CCCn1c(SCC(=O)c2c(C)[nH]c(C)c2C(=O)OCC)nc2ccccc21,n,n,n,n,n,n
Cc1ccc(Nc2ncnc3ccccc23)cc1,65,n,n,n,n,n
COc1ccc(Nc2nc(N3CCCC3)nc(N3CCCC3)n2)c(OC)c1,n,n,n,n,n,n
Cc1cc(C)n(CCN(C)C(=O)CCc2nnc(-c3ccc4c(c3)OCO4)o2)n1,n,n,n,n,n,n
Cc1cc(=O)oc2cc(OCC(=O)Nc3nccs3)ccc12,n,n,n,n,n,n
CC(O)CNc1nc2ccccc2n1-c1ncnc2sc3c(c12)CCC3 (centres undefined),59,n,n,n,n,n
Cc1ccc(O)c(NC(=O)c2ccc3c(c2)C(=O)N(CC(C)C)C3=O)c1,73,n,n,n,n,n
Oc1ccc(CN2CCC(Cc3ccccc3)CC2)c2cccnc12,x,x,x,x,x,17.9
Cc1onc(-c2ccccc2)c1C(=O)NCCc1ccc(S(N)(=O)=O)cc1,76,n,n,n,n,n
O=C(CN1C(=O)c2cccc3cccc(c23)C1=O)N1CCCCCC1,n,n,n,63,n,n
CC(=O)OCC(=O)C1(O)CCC2C3CCC4=CC(=O)C=CC4(C)C3(F)C(O)CC21C (centres undefined),x,n,n,n,n,x
CC(C)n1c(O)c(N=NC(=O)C2COc3ccccc3O2)c2ccccc21 (centres undefined),58,n,n,n,n,n
CC(=O)N/C(=C\c1ccccc1)C(=O)OCC(=O)NC(=O)c1ccccc1,n,n,n,n,n,n
CC(=O)Nc1ccc(Nc2nc(-c3cc4ccccc4oc3=O)cs2)cc1,x,n,n,n,n,n
CCOC(=O)c1ccc2nc3c(cc2c1)CCS3,n,n,11.7,n,n,n
Cn1nc(C(F)(F)F)cc1C(=O)Nc1ccc(-c2ccno2)cc1,n,n,n,n,x,n
CN1CCCC(OC(=O)COc2ccccc2)C1 (centres undefined),n,n,n,n,n,n
CC(C)(C)OC(=O)NCCCC[C@H](NC(=O)c1[nH]cnc1C(=O)N[C@@H](Cc1ccccc1)C(=O)OC(C)(C)C)C(=O)OC(C)(C)C,n,n,n,n,64,n
CCOC(=O)c1ccc(S(=O)(=O)N2CCC(C(=O)O)CC2)cc1,n,n,n,n,69.5,n
Nc1ccccc1N=Cc1ccc(-c2cccc(Cl)c2)o1,78,n,n,n,n,n
SMILES,AHR act,SR-BI HDL uptake,FXN GAA850 act,ABCB6 inh 2,SR-BI uptake up,HIF activator
C=CCOC(=O)Nc1c(C(=O)OC)[nH]c2ccccc12,57.1,n,n,n,n,x
COC(=O)c1ccccc1S(=O)(=O)N(Cc1cc2cc3c(cc2[nH]c1=O)OCO3)C1CCCCC1,63,x,x,x,x,n
Cc1cc(Br)cc(C=Nc2ccc(N3CCOCC3)cc2)c1O,n,n,n,n,n,n
Cc1nc2c(nc1C)C(=O)c1ccccc1C2=O,x,n,n,n,n,x
C/C(=N\Nc1cc(-c2ccccc2)nc(-c2ccc(Br)cc2)n1)c1cccc(N)c1,71,n,n,n,n,n
Cc1[nH]c2ccccc2c1C(=O)C(=O)N1CCCc2ccccc21,n,n,n,n,n,n
COc1ccc(OC)c(NC(=O)CN(c2ccc(C)cc2)S(=O)(=O)c2c(C)noc2C)c1,n,n,n,n,n,n
O=C(/C=C/c1cccs1)c1ccc(NC(=O)c2ccccc2F)cc1,n,n,n,n,n,n

# Compound activity as filed in PubChem.
